Data reported in the M2OR odorant receptor database.

Tests used:
Settings in all cases: stereoisomer not certain
O14A2 I133V = test system: O14A2 I133V
Summary of the method: (§1)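 Whether a receptor–molecule pair is responsive (active) rests on the original authors' judgment that its measured signal was statistically different from baseline. Pairs without that judgment are non-responsive (inactive). Sources used varied assay methods, commonly transient luciferase assays in mammalian cell lines.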

O14CZ = test system: O14CZ
Summary of the method: as §1

O14I1 V36A D50N Y216C = test system: O14I1 V36A D50N Y216C
Summary of the method: as §1

O14J1 N3Y = test system: O14J1 N3Y
Summary of the method: as §1

O14K1 D119Y = test system: O14K1 D119Y
Summary of the method: as §1

O2A25 = test system: O2A25
Summary of the method: as §1

O2AE1 = test system: O2AE1
Summary of the method: as §1

O2AJ1 = test system: O2AJ1
Summary of the method: as §1

Measured: odorant receptor agonist call;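 also: active if original authors judged signal statistically different from baseline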

Sequence of O14J1 N3Y (as listed by the source): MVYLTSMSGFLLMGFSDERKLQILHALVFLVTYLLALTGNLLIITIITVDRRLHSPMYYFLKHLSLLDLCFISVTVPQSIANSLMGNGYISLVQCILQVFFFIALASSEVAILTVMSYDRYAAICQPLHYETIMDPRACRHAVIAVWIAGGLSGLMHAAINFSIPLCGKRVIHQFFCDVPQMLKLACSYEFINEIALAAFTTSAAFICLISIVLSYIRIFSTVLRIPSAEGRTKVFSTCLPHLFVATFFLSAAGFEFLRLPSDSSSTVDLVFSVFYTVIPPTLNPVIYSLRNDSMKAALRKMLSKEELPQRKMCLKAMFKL
Sequence of O14CZ (as listed by the source): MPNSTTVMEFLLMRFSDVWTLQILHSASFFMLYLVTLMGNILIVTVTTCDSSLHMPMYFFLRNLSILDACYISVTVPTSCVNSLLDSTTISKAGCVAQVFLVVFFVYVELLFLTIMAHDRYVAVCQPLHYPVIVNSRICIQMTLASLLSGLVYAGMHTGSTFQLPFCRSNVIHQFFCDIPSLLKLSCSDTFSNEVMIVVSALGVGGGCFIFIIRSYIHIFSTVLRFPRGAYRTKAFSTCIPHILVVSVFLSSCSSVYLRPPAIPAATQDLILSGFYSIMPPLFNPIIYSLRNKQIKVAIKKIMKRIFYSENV
Sequence of O14K1 D119Y (as listed by the source, stated change not applied): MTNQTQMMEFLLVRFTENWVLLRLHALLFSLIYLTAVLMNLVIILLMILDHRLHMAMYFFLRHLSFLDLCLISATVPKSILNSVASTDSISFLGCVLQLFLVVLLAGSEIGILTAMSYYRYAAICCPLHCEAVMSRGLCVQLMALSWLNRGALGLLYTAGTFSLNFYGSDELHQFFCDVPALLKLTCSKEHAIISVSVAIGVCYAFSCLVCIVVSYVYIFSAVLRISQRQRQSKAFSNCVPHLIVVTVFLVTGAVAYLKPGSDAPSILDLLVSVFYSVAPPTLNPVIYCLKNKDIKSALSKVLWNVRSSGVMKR
Sequence of O2AE1 (as listed by the source): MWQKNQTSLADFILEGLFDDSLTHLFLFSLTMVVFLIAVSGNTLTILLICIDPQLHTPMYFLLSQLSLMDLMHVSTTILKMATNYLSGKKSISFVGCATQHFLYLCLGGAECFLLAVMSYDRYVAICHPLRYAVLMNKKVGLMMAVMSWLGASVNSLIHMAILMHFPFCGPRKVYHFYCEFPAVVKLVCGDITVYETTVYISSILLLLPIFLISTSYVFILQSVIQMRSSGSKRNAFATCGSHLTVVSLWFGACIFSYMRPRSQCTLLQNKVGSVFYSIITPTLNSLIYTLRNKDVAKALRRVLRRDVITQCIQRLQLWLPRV
Sequence of O2AJ1 (as listed by the source): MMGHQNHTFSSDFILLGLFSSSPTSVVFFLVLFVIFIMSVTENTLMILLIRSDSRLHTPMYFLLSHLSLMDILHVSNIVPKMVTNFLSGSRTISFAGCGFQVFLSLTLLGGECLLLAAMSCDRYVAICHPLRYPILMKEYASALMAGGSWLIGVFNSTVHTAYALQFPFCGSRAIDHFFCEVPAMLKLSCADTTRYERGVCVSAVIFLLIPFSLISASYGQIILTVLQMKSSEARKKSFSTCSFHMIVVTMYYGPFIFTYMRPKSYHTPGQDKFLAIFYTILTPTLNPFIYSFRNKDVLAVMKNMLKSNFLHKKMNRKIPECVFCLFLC
Sequence of O2A25 (as listed by the source): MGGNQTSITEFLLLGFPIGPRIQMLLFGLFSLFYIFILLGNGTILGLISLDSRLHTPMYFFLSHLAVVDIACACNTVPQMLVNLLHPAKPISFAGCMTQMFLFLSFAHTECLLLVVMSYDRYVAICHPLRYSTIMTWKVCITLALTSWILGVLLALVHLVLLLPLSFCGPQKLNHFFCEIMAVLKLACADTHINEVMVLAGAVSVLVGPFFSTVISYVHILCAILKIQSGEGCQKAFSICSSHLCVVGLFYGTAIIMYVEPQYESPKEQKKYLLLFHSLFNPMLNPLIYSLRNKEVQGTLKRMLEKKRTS
Sequence of O14A2 I133V (as listed by the source, stated change not applied): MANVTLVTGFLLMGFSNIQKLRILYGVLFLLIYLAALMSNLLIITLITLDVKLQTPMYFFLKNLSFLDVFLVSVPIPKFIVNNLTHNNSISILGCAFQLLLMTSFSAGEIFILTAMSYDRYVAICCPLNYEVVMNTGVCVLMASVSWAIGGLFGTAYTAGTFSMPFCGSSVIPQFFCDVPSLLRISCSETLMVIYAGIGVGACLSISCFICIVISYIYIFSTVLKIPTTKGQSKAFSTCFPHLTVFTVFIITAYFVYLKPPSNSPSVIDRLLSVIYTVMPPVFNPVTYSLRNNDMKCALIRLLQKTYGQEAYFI

C=CCOC(=O)Cc1ccccc1
inactive: all assays above
